Measurements from ChEMBL document CHEMBL1134649, “Syntheses and structure--activity relationships of novel apio and thioapio dideoxydidehydronucleosides as anti-HCMV agents” (J Med Chem, 2001).
Values after ≈ are worked out from the molar mass of the structure shown.

What was measured:
Human betaherpesvirus 5 [1] = assay: Antiviral activity was determined against Human cytomegalovirus (HCMV) strain AD-169 using CPE inhibition assay; format: functional, organism-based
Procedure, shortened: (§1)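 HEL cells in stationary phase were infected at 2–4 CCID50 per well and the virus was adsorbed 2 h at 37 °C. Unadsorbed virus was removed and compound in MEM/2% FBS was added, in duplicate per concentration, for 6 days. CPE was read either microscopically (70% ethanol fixation, Giemsa stain) or by fluorescein diacetate fluorescence (485/538 nm). EC50 was taken from semilog plots of %CPE against concentration.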

Human betaherpesvirus 5 [2] = assay: Antiviral activity was determined against Human cytomegalovirus (HCMV) strain Davis using CPE inhibition assay; format: functional, organism-based; procedure, shortened: as §1
HEL 299 = assay: Cytotoxic concentration of compound was tested against HEL299(human embryonic lung fibroblast) cells using cytotoxic assay; format: functional
Procedure, shortened: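 Run as a mock-infected control alongside the antiviral assay in HEL cells, with the same 6-day incubation in MEM/2% FBS. Viability was read by propidium iodide fluorescence in place of fluorescein diacetate. CC50 is the concentration giving 50% loss of viability.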

| EC50 (Human betaherpesvirus 5 [1]) [µg/mL] | EC50 (Human betaherpesvirus 5 [2]) [µg/mL] | SMILES | CC50 (HEL 299) [µg/mL] |
| --- | --- | --- | --- |
| 44.1 (≈ 131 µM) | 27.2 (≈ 80.9 µM) | O=c1[nH]c(=O)n(C2C=C(CO)CO2)cc1I (stereo not given) | > 100 |
| 11.7 (≈ 55.7 µM) | > 33.3 | O=c1ccn(C2C=C(CO)CO2)c(=O)[nH]1 (stereo not given) | 33.3 (≈ 158 µM) |
| 33.7 (≈ 117 µM) | 25.4 (≈ 87.9 µM) | O=c1[nH]c(=O)n(C2C=C(CO)CO2)cc1Br (stereo not given) | > 100 |
| 33.3 (≈ 149 µM) | 16.6 (≈ 74 µM) | Cc1cn(C2C=C(CO)CO2)c(=O)[nH]c1=O (stereo not given) | > 100 |
| 41.7 (≈ 170 µM) | 25.1 (≈ 103 µM) | O=c1[nH]c(=O)n(C2C=C(CO)CO2)cc1Cl (stereo not given) | 63.3 (≈ 259 µM) |
| 6.9 (≈ 30.2 µM) | 2.81 (≈ 12.3 µM) | O=c1[nH]c(=O)n(C2C=C(CO)CO2)cc1F (stereo not given) | > 100 |

The next lines start with the compound.

| SMILES | EC50 (Human betaherpesvirus 5 [1]) [µg/mL] | EC50 (Human betaherpesvirus 5 [2]) [µg/mL] | CC50 (HEL 299) [µg/mL] |
| --- | --- | --- | --- |
| O=c1ccn(C2C=C(CO)CS2)c(=O)[nH]1 (stereo not given) | > 100 | > 100 | > 100 |
| O=C(O)P(=O)(O)O [FOSCARNET] | 64.9 (≈ 515 µM) | 38.7 (≈ 307 µM) | > 300 |
| Cc1cn(C2C=C(CO)CS2)c(=O)[nH]c1=O (stereo not given) | > 100 | > 100 | > 100 |
| Nc1nc2c(ncn2COC(CO)CO)c(=O)[nH]1 [GANCICLOVIR] | 1.09 (≈ 4.27 µM) | 0.61 (≈ 2.39 µM) | > 10 |
